{"source": "ChEMBL document CHEMBL1122387", "about": "“Synthesis and biological evaluation of sparsomycin analogues” (1983)", "key": {"[1]": {"test": "Percent inhibition of [123I]UdR incorporation in the DNA synthesis assay in bone marrow cells at a concentration of 10 e-3 M", "format": "functional", "conditions": "Mus musculus, Bone element; in the assay text read “[125I]UdR” for “[123I]UdR”", "method_in_brief": "(§1)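 DNA synthesis over 2 h at 37 °C, 5% CO2, on a rocker. Wells hold 6×10^5 cells (3×10^6 cells/mL): femoral marrow from male CD-1 mice, or P388 ascites cells kept by ip passage in DBA/2 mice. Medium is αMEM. Label is 0.1 μCi 125IUdR in 2×10^-5 M FUdR. Cells are harvested and gamma-counted. % inhibition versus control cpm, six replicate wells; ara-C serves as control.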"}, "[2]": {"test_system": "P388", "test": "Percent inhibition of [123I]UdR incorporation in the DNA synthesis assay in P388 cell lines at a concentration of 10 E-3 M", "format": "functional", "conditions": "Mus musculus, in the assay text read “[125I]UdR” for “[123I]UdR”", "method_in_brief": "as §1"}, "[3]": {"test_system": "P815", "test": "Percent inhibition of [75Se]- selenomethionine incorporation in the protein synthesis assay in P815 cell lines at a concentration of 10 E-3 M", "format": "functional", "conditions": "Mus musculus", "method_in_brief": "(§2)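 P815 mastocytoma cells are cultured in complete DMEM and plated at 6×10^5 cells per well in CDMEM. 0.2 μCi L-[75Se]selenomethionine is added with compound, 2 h at 37 °C, 5% CO2, on a rocker. Cells are harvested and gamma-counted. % inhibition is taken versus control cpm (ethanol controls where used), four replicate wells.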"}, "[4]": {"test": "Percent inhibition of [75Se]- selenomethionine incorporation in the protein synthesis assay in bone marrow cell lines at a concentration of 10 E-3", "format": "functional, Mus musculus", "method_in_brief": "(§3)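 Protein synthesis in 6×10^5 cells per well (3×10^6 cells/mL), from CD-1 mouse femoral marrow or ip-passaged DBA/2 P388 cells. Medium is Spinner's (10% heat-inactivated FCS for P388). 0.2 μCi L-[75Se]selenomethionine is added with compound, 2 h at 37 °C, 5% CO2, rocked. Cells are harvested and gamma-counted. % inhibition versus control cpm (ethanol controls where used), six replicate wells; puromycin or sparsomycin serves as control.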"}, "[5]": {"test_system": "P388", "test": "Percent inhibition of [75Se]- selenomethionine incorporation in the protein synthesis assay in P388 cell lines at a concentration of 10 E-3 M", "format": "functional", "conditions": "Mus musculus", "method_in_brief": "as §3"}, "[6]": {"test_system": "Osteoclast-like", "test": "Percent inhibition of [75Se]- selenomethionine incorporation in the protein synthesis assay in bone marrow cell lines at a concentration of 10 E-4", "format": "functional, Mus musculus", "method_in_brief": "as §3"}, "[7]": {"test_system": "P388", "test": "Percent inhibition of [75Se]- selenomethionine incorporation in the protein synthesis assay in P388 cell lines at a concentration of 10 E-4 M", "format": "functional", "conditions": "Mus musculus", "method_in_brief": "as §3"}, "[8]": {"test_system": "P815", "test": "Percent inhibition of [75Se]- selenomethionine incorporation in the protein synthesis assay in P815 cell lines at a concentration of 10 E-4 M", "format": "functional", "conditions": "Mus musculus", "method_in_brief": "as §2"}}}
{"molecule": "Nc1ccn([C@@H]2O[C@H](CO)[C@@H](O)[C@@H]2O)c(=O)n1", "note": "[CYTARABINE]", "values": [{"measurement": "inhibition at 1000 µM", "setting": "[1]", "value": 99, "unit": "%"}, {"measurement": "inhibition at 1000 µM", "setting": "[2]", "value": 99, "unit": "%"}]}
{"molecule": "COc1ccc(CCNC(=O)/C=C/c2c(C)nc(O)nc2O)cc1", "values": [{"measurement": "inhibition at 1000 µM", "setting": "[1]", "value": 0, "unit": "%"}, {"measurement": "inhibition at 1000 µM", "setting": "[3]", "value": 0, "unit": "%"}, {"measurement": "inhibition at 1000 µM", "setting": "[2]", "value": 2, "unit": "%"}, {"measurement": "Inhibition", "setting": "[4]", "value": 44, "unit": "%"}, {"measurement": "inhibition at 1000 µM", "setting": "[5]", "value": 0, "unit": "%"}]}
{"molecule": "COc1ccc(CNC(=O)CCNC(=O)/C=C/c2c(C)nc(O)nc2O)cc1", "values": [{"measurement": "inhibition at 1000 µM", "setting": "[3]", "value": 0, "unit": "%"}, {"measurement": "Inhibition", "setting": "[4]", "value": 11, "unit": "%"}, {"measurement": "inhibition at 1000 µM", "setting": "[5]", "value": 1, "unit": "%"}]}
{"molecule": "Cc1nc(O)nc(O)c1/C=C/C(=O)NC(CO)Cc1ccc(Br)cc1", "note": "(stereo unspecified)", "values": [{"measurement": "inhibition at 1000 µM", "setting": "[1]", "value": 15, "unit": "%"}, {"measurement": "inhibition at 1000 µM", "setting": "[3]", "value": 94, "unit": "%"}, {"measurement": "inhibition at 1000 µM", "setting": "[2]", "value": 34, "unit": "%"}, {"measurement": "Inhibition", "setting": "[4]", "value": 64, "unit": "%"}, {"measurement": "inhibition at 1000 µM", "setting": "[5]", "value": 44, "unit": "%"}]}
{"molecule": "Cc1nc(O)nc(O)c1/C=C/C(=O)NCCC(=O)NCc1ccc(Br)cc1", "values": [{"measurement": "inhibition at 1000 µM", "setting": "[3]", "value": 69, "unit": "%"}, {"measurement": "Inhibition", "setting": "[4]", "value": 29, "unit": "%"}, {"measurement": "inhibition at 1000 µM", "setting": "[5]", "value": 23, "unit": "%"}]}
{"molecule": "Cc1ccc(CC(CO)NC(=O)/C=C/c2c(C)nc(O)nc2O)cc1", "note": "(stereo unspecified)", "values": [{"measurement": "inhibition at 1000 µM", "setting": "[1]", "value": 0, "unit": "%"}, {"measurement": "inhibition at 1000 µM", "setting": "[3]", "value": 65, "unit": "%"}, {"measurement": "inhibition at 1000 µM", "setting": "[2]", "value": 0, "unit": "%"}, {"measurement": "Inhibition", "setting": "[4]", "value": 40, "unit": "%"}, {"measurement": "inhibition at 1000 µM", "setting": "[5]", "value": 4, "unit": "%"}]}
{"molecule": "COc1ccc(C[C@H](N)C(=O)N[C@H]2[C@@H](O)[C@H](n3cnc4c(N(C)C)ncnc43)O[C@@H]2CO)cc1", "note": "[PUROMYCIN]", "values": [{"measurement": "inhibition at 1000 µM", "setting": "[3]", "value": 98, "unit": "%"}, {"measurement": "Inhibition", "setting": "[4]", "value": 61, "unit": "%"}, {"measurement": "inhibition at 1000 µM", "setting": "[5]", "value": 64, "unit": "%"}]}
{"molecule": "Cc1nc(O)nc(O)c1/C=C/C(=O)NCCc1ccccc1", "values": [{"measurement": "inhibition at 1000 µM", "setting": "[1]", "value": 0, "unit": "%"}, {"measurement": "inhibition at 1000 µM", "setting": "[3]", "value": 2, "unit": "%"}, {"measurement": "inhibition at 1000 µM", "setting": "[2]", "value": 9, "unit": "%"}, {"measurement": "Inhibition", "setting": "[4]", "value": 34, "unit": "%"}, {"measurement": "inhibition at 1000 µM", "setting": "[5]", "value": 1, "unit": "%"}]}
{"molecule": "Cc1ccc(CCNC(=O)/C=C/c2c(C)nc(O)nc2O)cc1", "values": [{"measurement": "inhibition at 1000 µM", "setting": "[1]", "value": 0, "unit": "%"}, {"measurement": "inhibition at 1000 µM", "setting": "[3]", "value": 11, "unit": "%"}, {"measurement": "inhibition at 1000 µM", "setting": "[2]", "value": 0, "unit": "%"}, {"measurement": "Inhibition", "setting": "[4]", "value": 35, "unit": "%"}, {"measurement": "inhibition at 1000 µM", "setting": "[5]", "value": 0, "unit": "%"}]}
{"molecule": "Cc1nc(O)nc(O)c1/C=C/C(=O)NCCc1ccc(Br)cc1", "values": [{"measurement": "inhibition at 1000 µM", "setting": "[1]", "value": 0, "unit": "%"}, {"measurement": "inhibition at 1000 µM", "setting": "[3]", "value": 89, "unit": "%"}, {"measurement": "inhibition at 1000 µM", "setting": "[2]", "value": 17, "unit": "%"}, {"measurement": "Inhibition", "setting": "[4]", "value": 42, "unit": "%"}, {"measurement": "inhibition at 1000 µM", "setting": "[5]", "value": 27, "unit": "%"}]}
{"molecule": "COc1ccc(CC(CO)NC(=O)/C=C/c2c(C)nc(O)nc2O)cc1", "note": "(stereo unspecified)", "values": [{"measurement": "Inhibition", "setting": "[6]", "value": 0, "unit": "%"}, {"measurement": "inhibition at 100 µM", "setting": "[7]", "value": 0, "unit": "%"}, {"measurement": "inhibition at 100 µM", "setting": "[8]", "value": 0, "unit": "%"}]}
{"molecule": "CSC[S@@+]([O-])CC(CO)NC(=O)/C=C/c1c(C)[nH]c(=O)[nH]c1=O", "note": "(stereo partly specified) [SPARSOMYCIN]", "values": [{"measurement": "Inhibition", "setting": "[4]", "value": 29, "unit": "%"}, {"measurement": "inhibition at 1000 µM", "setting": "[5]", "value": 48, "unit": "%"}]}
{"molecule": "Cc1nc(O)nc(O)c1/C=C/C(=O)NC(CO)Cc1ccccc1", "note": "(stereo unspecified)", "values": [{"measurement": "inhibition at 1000 µM", "setting": "[1]", "value": 0, "unit": "%"}, {"measurement": "inhibition at 1000 µM", "setting": "[3]", "value": 52, "unit": "%"}, {"measurement": "inhibition at 1000 µM", "setting": "[2]", "value": 5, "unit": "%"}, {"measurement": "Inhibition", "setting": "[4]", "value": 34, "unit": "%"}, {"measurement": "inhibition at 1000 µM", "setting": "[5]", "value": 6, "unit": "%"}]}
